Active and inactive are the calls of the source. The rule behind the calls is not given here.
Assays:
[1] = Cytotoxicity against human GTB cells after 5 hrs by MTT assay; assay type: functional, cell-based
Method in brief: (§1)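 Leukemic cells at 0.5 × 10^6 cells/mL in RPMI were exposed to 0.01–2.00 µM compound (0.1% final DMSO) at 37 °C and 5% CO2. Viability was measured as MTT formazan, dissolved in DMSO and read at 550 and 630 nm. Three wells per point, on three separate days (n = 9). IC50 was taken graphically from per-experiment dose curves.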

HL-60 = assay: Cytotoxicity against human HL-60 cells after 5 hrs by MTT assay; assay type: functional, cell-based; conditions: HL-60, 5 h; method in brief: as §1
A-431 [2] = assay: Cytotoxicity against human A431 cells after 24 hrs by [3H]thymidine incorporation assay; assay type: functional, cell-based
Method in brief: (§2)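 Adherent tumor cells (100 µL at 1 × 10^6 cells/mL) were overlaid with 100 µL of medium containing compound in the 0.25–4.00 µM range (0.1% final DMSO). The medium control had no compound. Cells were incubated for 24, 48 or 72 h at 37 °C and 5% CO2, then pulsed 24 h with 3H-thymidine. They were harvested onto glass filters and counted by liquid scintillation. Three wells per point, on three separate days (n = 9). IC50 was taken graphically.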

A-431 [3] = assay: Cytotoxicity against human A431 cells after 48 hrs by [3H]thymidine incorporation assay; assay type: functional, cell-based; method in brief: as §2
A-431 [4] = assay: Cytotoxicity against human A431 cells after 72 hrs by [3H]thymidine incorporation assay; assay type: functional, cell-based; method in brief: as §2
HEp-2 [5] = assay: Cytotoxicity against human HEP2 cells after 24 hrs by [3H]thymidine incorporation assay; assay type: functional, cell-based; method in brief: as §2
HEp-2 [6] = assay: Cytotoxicity against human HEP2 cells after 48 hrs by [3H]thymidine incorporation assay; assay type: functional, cell-based; method in brief: as §2
HEp-2 [7] = assay: Cytotoxicity against human HEP2 cells after 72 hrs by [3H]thymidine incorporation assay; assay type: functional, cell-based; method in brief: as §2
MCF7 [8] = assay: Cytotoxicity against human MCF7 cells after 24 hrs by [3H]thymidine incorporation assay; assay type: functional, cell-based; method in brief: as §2
MCF7 [9] = assay: Cytotoxicity against human MCF7 cells after 48 hrs by [3H]thymidine incorporation assay; assay type: functional, cell-based; method in brief: as §2
MCF7 [10] = assay: Cytotoxicity against human MCF7 cells after 72 hrs by [3H]thymidine incorporation assay; assay type: functional, cell-based; method in brief: as §2
OVCAR-3 [11] = assay: Cytotoxicity against human OVCAR-3 cells after 24 hrs by [3H]thymidine incorporation assay; assay type: functional, cell-based; method in brief: as §2
OVCAR-3 [12] = assay: Cytotoxicity against human OVCAR-3 cells after 48 hrs by [3H]thymidine incorporation assay; assay type: functional, cell-based; method in brief: as §2
OVCAR-3 [13] = assay: Cytotoxicity against human OVCAR-3 cells after 72 hrs by [3H]thymidine incorporation assay; assay type: functional, cell-based; method in brief: as §2
[14] = Cytotoxicity against human SK MEL28 cells after 24 hrs by [3H]thymidine incorporation assay; assay type: functional, cell-based; conditions: SK-MEL-28; method in brief: as §2
[15] = Cytotoxicity against human SK MEL28 cells after 48 hrs by [3H]thymidine incorporation assay; assay type: functional, cell-based; conditions: SK-MEL-28; method in brief: as §2
[16] = Cytotoxicity against human SK MEL28 cells after 72 hrs by [3H]thymidine incorporation assay; assay type: functional, cell-based; conditions: SK-MEL-28; method in brief: as §2
[17] = Cytotoxicity against human SK37 cells after 24 hrs by [3H]thymidine incorporation assay; assay type: functional, cell-based; method in brief: as §2
[18] = Cytotoxicity against human SK37 cells after 48 hrs by [3H]thymidine incorporation assay; assay type: functional, cell-based; method in brief: as §2
[19] = Cytotoxicity against human SK37 cells after 72 hrs by [3H]thymidine incorporation assay; assay type: functional, cell-based; method in brief: as §2
SW872 [20] = assay: Cytotoxicity against human SW872 cells after 24 hrs by [3H]thymidine incorporation assay; assay type: functional, cell-based; method in brief: as §2
SW872 [21] = assay: Cytotoxicity against human SW872 cells after 48 hrs by [3H]thymidine incorporation assay; assay type: functional, cell-based; method in brief: as §2
SW872 [22] = assay: Cytotoxicity against human SW872 cells after 72 hrs by [3H]thymidine incorporation assay; assay type: functional, cell-based
Method in brief: (§3)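 Adherent tumour cells at 1 × 10^6 cells/mL (100 µL per well) overlaid with an equal volume of medium carrying test substance across 0.25–4.00 µM. Medium-only controls. Incubated 24, 48 or 72 h at 37 °C, 5% CO2, then pulsed 24 h with 3H-thymidine and harvested onto glass filters for scintillation counting. Final DMSO 0.1%. Triplicate wells, three days (n = 9). IC50 read graphically from each experiment's dose curve.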

ZR-75-1 [23] = assay: Cytotoxicity against human ZR-75-1 cells after 24 hrs by [3H]thymidine incorporation assay; assay type: functional, cell-based; method in brief: as §3
ZR-75-1 [24] = assay: Cytotoxicity against human ZR-75-1 cells after 48 hrs by [3H]thymidine incorporation assay; assay type: functional, cell-based; method in brief: as §3
ZR-75-1 [25] = assay: Cytotoxicity against human ZR-75-1 cells after 72 hrs by [3H]thymidine incorporation assay; assay type: functional, cell-based; method in brief: as §3
CD34+ cell [26] = assay: Antiproliferative activity against CSF and human recombinant erythropoietin-induced human CD34+ cells proliferation assessed as inhibition of BFU-erythroid formation at 1 uM after 12 days by clonogenic assay; assay type: functional, cell-based
Method in brief: (§4)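 Human CD34+ cells were immunomagnetically selected from mononuclear cells, with purity checked by FACS. They were plated at 2 × 10^3 cells/dish in Iscove's 0.8% methylcellulose with 30% FCS. Stimulation used 3 U/mL rhEPO plus 10% agar-stimulated leukocyte-conditioned medium. Final concentrations were 0.25–2.00 µM. Dishes were run in duplicate and repeated once (n = 4). CFU-E and mature BFU-E were scored at 12 days; primitive BFU-E and CFU-GM (>50 cells) at 18 days. IC50 was read graphically.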

CD34+ cell [27] = assay: Antiproliferative activity against CSF and human recombinant erythropoietin-induced human CD34+ cells proliferation assessed as inhibition of CFU-erythroid formation at 1 uM after 12 days by clonogenic assay; assay type: functional, cell-based; method in brief: as §4
[28] = Antiproliferative activity against CSF and human recombinant erythropoietin-induced human CD34+ cells proliferation assessed as inhibition of BFU-erythroid formation at 0.5 uM after 12 days by clonogenic assay; assay type: functional, CD34+ cell; parameters: scale not given: the % may be the effect or the level left; method in brief: as §4
[29] = Antiproliferative activity against CSF and human recombinant erythropoietin-induced human CD34+ cells proliferation assessed as inhibition of CFU-erythroid formation at 0.5 uM after 12 days by clonogenic assay; assay type: functional, CD34+ cell; parameters: scale not given: the % may be the effect or the level left; method in brief: as §4
CD34+ cell [30] = assay: Antiproliferative activity against CSF and human recombinant erythropoietin-induced human CD34+ cells proliferation assessed as inhibition of BFU-erythroid formation after 12 days by clonogenic assay; assay type: functional, cell-based; method in brief: as §4
[31] = (§5) Antiproliferative activity against CSF and human recombinant erythropoietin-induced human CD34+ cells proliferation assessed as inhibition of CFU-erythroid formation after 12 days by clonogenic assay; assay type: functional, CD34+ cell; method in brief: as §4
CD34+ cell [32] = assay: as §5; assay type: functional; method in brief: as §4
CD34+ cell [33] = assay: Antiproliferative activity against CSF and human recombinant erythropoietin-induced human CD34+ cells proliferation assessed as inhibition of CFU-GM formation after 18 days by clonogenic assay
[34] = Antiproliferative activity against CSF and human recombinant erythropoietin-induced human CD34+ cells proliferation assessed as inhibition of CFU-GM formation at 0.5 uM after 18 days by clonogenic assay; parameters: scale not given: the % may be the effect or the level left

C=C(C(=O)O[C@@H]1[C@@H](O)[C@H](O)[C@@H](OCC2=C3C(=O)C=C(C)[C@@]34C[C@@H](CC2)C(=C)C(=O)O4)O[C@H]1CO)[C@@H]1CCC(CO)=C2C(=O)C=C(C)[C@@]2(O)C1
IC50 [1]: 70 nM
IC50 (HL-60): 100 nM
IC50 (A-431 [2]): 700 nM
IC50 (A-431 [3]): 700 nM
IC50 (A-431 [4]): 500 nM
IC50 (HEp-2 [5]): 800 nM
IC50 (HEp-2 [6]): 700 nM
IC50 (HEp-2 [7]): 600 nM
IC50 (MCF7 [8]): 500 nM
IC50 (MCF7 [9]): 300 nM
IC50 (MCF7 [10]): 400 nM
IC50 (OVCAR-3 [11]): 900 nM
IC50 (OVCAR-3 [12]): 1000 nM
IC50 (OVCAR-3 [13]): 1000 nM
IC50 [14]: 1300 nM
IC50 [15]: 900 nM
IC50 [16]: 400 nM
IC50 [17]: 1300 nM
IC50 [18]: 900 nM
IC50 [19]: 700 nM
IC50 (SW872 [20]): 1500 nM
IC50 (SW872 [21]): 1400 nM
IC50 (SW872 [22]): 1400 nM
IC50 (ZR-75-1 [23]): 300 nM
IC50 (ZR-75-1 [24]): 300 nM
IC50 (ZR-75-1 [25]): 500 nM
Activity (CD34+ cell [26]): Active
Activity (CD34+ cell [27]): Active
Activity [28]: 60%
Activity [29]: 60%
Activity (CD34+ cell [30]): Dose-dependent effect
IC100 [31]: 2 µM
Activity (CD34+ cell [32]): Dose-dependent effect
Activity (CD34+ cell [33]): Dose-dependent effect
Activity [34]: 60%

C=C1C(=O)O[C@]23C[C@H]1CCC(CO)=C2C(=O)C=C3C
IC50 [1]: 260 nM
IC50 (HL-60): 260 nM
IC50 (A-431 [2]): 1500 nM
IC50 (A-431 [3]): 1300 nM
IC50 (A-431 [4]): 900 nM
IC50 (HEp-2 [5]): 1500 nM
IC50 (HEp-2 [6]): 1300 nM
IC50 (HEp-2 [7]): 1100 nM
IC50 (MCF7 [8]): 800 nM
IC50 (MCF7 [9]): 700 nM
IC50 (MCF7 [10]): 1000 nM
IC50 (OVCAR-3 [11]): 1900 nM
IC50 (OVCAR-3 [12]): 2100 nM
IC50 (OVCAR-3 [13]): 1800 nM
IC50 [14]: 2800 nM
IC50 [15]: 2600 nM
IC50 [16]: 1200 nM
IC50 [17]: 3200 nM
IC50 [18]: 2400 nM
IC50 [19]: 1800 nM
IC50 (SW872 [20]): 3100 nM
IC50 (SW872 [21]): 2200 nM
IC50 (SW872 [22]): 2800 nM
IC50 (ZR-75-1 [23]): 600 nM
IC50 (ZR-75-1 [24]): 900 nM
IC50 (ZR-75-1 [25]): 1000 nM
